{"data": "Measured values gathered from unrelated publications", "AHR": "Aryl hydrocarbon receptor (AHR, Homo sapiens, UniProt P35869)", "SLC10A2": "Ileal sodium/bile acid cotransporter (SLC10A2, Homo sapiens, UniProt Q12908)", "note": "Protocols differ between the studies behind these lines."}
{"Structure (SMILES)": "CC[C@H](C)[C@H](NC(=O)[C@H](CCCCN)NC(=O)[C@H](CO)NC(=O)[C@H](CC(=O)O)NC(=O)[C@H](CCCCN)NC(=O)[C@H](CCCCN)NC(=O)CNC(=O)[C@H](Cc1c[nH]cn1)NC(=O)[C@@H](N)CCC(N)=O)C(=O)N[C@H](C(=O)N[C@@H](CC(=O)O)C(=O)N[C@@H](Cc1c[nH]cn1)C(=O)N[C@@H](Cc1ccccc1)C(=O)N[C@@H](CCSC)C(=O)N[C@@H](CCCNC(=N)N)C(=O)O)[C@@H](C)O", "target": "Proliferating cell nuclear antigen (PCNA, Homo sapiens, UniProt P12004)", "observed": "binding", "technique": "ITC", "pH": "pH 7.4", "measurement": "Kd", "result": "45.3 µM"}
{"Structure (SMILES)": "O=C(c1cccc(Cl)n1)c1c[nH]c2ccccc12", "target": "AHR", "observed": "reporter gene", "mode": "agonist", "technique": "luciferase", "measurement": "EC50", "result": "0.178 µM"}
{"Structure (SMILES)": "Cc1cnc(-c2ccc(-c3ccc(NC(=O)Nc4c(F)cc(F)cc4F)cc3F)c3c2C(=O)NC3)[nH]1", "target": "Epithelial discoidin domain-containing receptor 1 (DDR1, Homo sapiens, UniProt Q08345)", "observed": "binding", "technique": "competition with immobilised ligand", "measurement": "Kd", "result": "0.0021 µM"}
{"Structure (SMILES)": "CCc1c(C)sc(NC(=O)C(Sc2ccccc2)c2ccccc2)c1C(=O)OC (stereo not drawn)", "target": "Cannabinoid receptor 2 (CNR2, Homo sapiens, UniProt P34972)", "observed": "cAMP", "mode": "agonist", "technique": "TR-FRET", "measurement": "EC50", "result": "0.0251 µM"}
{"Structure (SMILES)": "O=C(N[C@H]1COC(=O)[C@@H](NC(=O)c2cccc(O)c2O)COC(=O)[C@@H](NC(=O)c2cccc(O)c2O)COC1=O)c1cccc(O)c1O", "target": "Neutrophil gelatinase-associated lipocalin (LCN2, Homo sapiens, UniProt P80188, C107S)", "observed": "binding", "technique": "fluorescence", "pH": "pH 5.5", "measurement": "Kd", "result": "0.0055 µM"}
{"Structure (SMILES)": "C=CCSCC1Nc2cc(Cl)c(S(N)(=O)=O)cc2S(=O)(=O)N1 (stereo not drawn)", "target": "SLC10A2", "observed": "transporter uptake", "mode": "inhibitor", "measurement": "Ki", "result": "391 µM"}
{"Structure (SMILES)": "Cc1[nH]c2ccccc2c1C(=O)c1ccccc1", "target": "AHR", "observed": "reporter gene", "mode": "agonist", "technique": "luciferase", "measurement": "EC50", "result": "> 10 µM"}
{"Structure (SMILES)": "CCOC(=O)C1=C(C)NC(C)=C(C(=O)OC)C1c1cccc([N+](=O)[O-])c1 (stereo not drawn)", "target": "SLC10A2", "observed": "transporter uptake", "mode": "inhibitor", "measurement": "Ki", "result": "34.1 µM"}
{"Structure (SMILES)": "C#Cc1cccc(Nc2ncnc3cc(OC)c(OCCCCCCC(=O)NO)cc23)c1", "target": "Polyamine deacetylase HDAC10 (HDAC10, Homo sapiens, UniProt Q969S8)", "observed": "cell-free assay", "measurement": "Kd", "result": "7.38 µM"}
{"Structure (SMILES)": "NS(=O)(=O)c1cc2c(cc1Cl)N=CNS2(=O)=O", "target": "SLC10A2", "observed": "transporter uptake", "mode": "inhibitor", "measurement": "Ki", "result": "1220 µM"}
{"Structure (SMILES)": "CN(C)C(=O)c1cccc(C(=O)c2c[nH]c3ccccc23)n1", "target": "AHR", "observed": "reporter gene", "mode": "agonist", "technique": "luciferase", "measurement": "EC50", "result": "0.351 µM"}
{"Structure (SMILES)": "CCN(CC)CCCC(C)Nc1ccnc2cc(Cl)ccc12 (stereo not drawn)", "target": "SLC10A2", "observed": "transporter uptake", "mode": "inhibitor", "measurement": "Ki", "result": "6320 µM"}
{"Structure (SMILES)": "CSCC[C@H](NC(=O)[C@@H](NC(=O)[C@@H](N)Cc1ccc(O)cc1)C(C)C)C(=O)NCC(=O)N[C@@H](Cc1c[nH]cn1)C(=O)N[C@@H](Cc1ccccc1)C(=O)O", "target": "Melanocortin receptor 5 (MC5R, Homo sapiens, UniProt P33032)", "observed": "reporter gene", "mode": "agonist", "measurement": "EC50", "result": "> 100 µM"}
{"Structure (SMILES)": "CC[C@H](C)C(=O)O[C@H]1C[C@H](O)C=C2C=C[C@H](C)[C@H](CC[C@@H](O)C[C@@H](O)CC(=O)O)[C@H]21", "target": "SLC10A2", "observed": "transporter uptake", "mode": "inhibitor", "measurement": "Ki", "result": "1360 µM"}
{"Structure (SMILES)": "COc1ccccc1C(=O)c1c[nH]c2ccccc12", "target": "AHR", "observed": "reporter gene", "mode": "agonist", "technique": "luciferase", "measurement": "EC50", "result": "> 10 µM"}
